Test results from ChEMBL document CHEMBL1140586, “Design and synthesis of a functionally selective D3 agonist and its in vivo delivery via the intranasal route” (Bioorg Med Chem Lett, 2007).
Calls of active or inactive are those of the source. No cut-off for these calls is given here.

Key:
[1] = Distribution coefficient, log D at pH 7.4; assay type: physicochemical; conditions: octanol/water
[2] = molecular target: T1, 5-hydroxytryptamine receptor 1A (Homo sapiens) (UniProt P08908); assay: Binding affinity to human 5HT1A receptor at 10 uM
T1 sequence (whole entry): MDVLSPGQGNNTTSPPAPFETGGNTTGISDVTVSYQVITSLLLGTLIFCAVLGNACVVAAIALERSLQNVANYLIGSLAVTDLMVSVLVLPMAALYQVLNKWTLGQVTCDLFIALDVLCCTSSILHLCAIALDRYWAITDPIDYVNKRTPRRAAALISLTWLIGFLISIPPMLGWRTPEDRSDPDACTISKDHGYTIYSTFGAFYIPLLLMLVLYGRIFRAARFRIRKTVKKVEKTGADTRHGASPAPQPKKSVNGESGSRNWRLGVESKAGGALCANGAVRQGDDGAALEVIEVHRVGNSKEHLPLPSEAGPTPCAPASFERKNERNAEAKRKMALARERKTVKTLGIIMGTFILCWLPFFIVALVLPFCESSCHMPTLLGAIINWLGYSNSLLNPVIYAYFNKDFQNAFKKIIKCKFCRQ
Method in brief: (§1)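 Single-concentration binding screen in the Cerep wide ligand profile panel at the human 5HT1A receptor. Read-out is percent binding activity at each test concentration.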

[3] = molecular target: T1, 5-hydroxytryptamine receptor 1A (Homo sapiens); assay: Agonist activity at human recombinant 5HT1A at 1 uM; assay type: functional
Canis familiaris [4] = assay: Toxicity in sc dog assessed as hypotensive effects upto […]; assay type: organism-based, Canis lupus familiaris; conditions: in vivo
[5] = Protein binding in human plasma; assay type: ADME, cell-free; conditions: read-out: PB (converted)
[6] = Intranasal bioavailability in dog at 0.3 mg/kg; assay type: ADME, organism-based, Canis lupus familiaris; conditions: in vivo, inhaled or intranasal
Method in brief: (§2)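 Dogs, male (n = 2) and female (n = 2). Compound freshly prepared in saline. The intravenous reference was a 10-min infusion at 3 ml/kg/h of a 0.2 mg/ml solution, giving a final dose of 0.1 mg/kg. Intranasal doses of 0.1 and 0.3 mg/kg were given as 100 µl into one nostril by spray device.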

Canis familiaris [7] = assay: Toxicity in sc dog assessed as emesis upto […]; assay type: organism-based, Canis lupus familiaris; conditions: in vivo
Histamine H1 receptor = Histamine H1 receptor (Homo sapiens, UniProt P35367); assay: Binding affinity to human histamine H1 receptor
[8] = Protein binding in dog plasma; assay type: ADME, cell-free, Canis lupus familiaris; conditions: read-out: PB (converted)
[9] = Tmax in dog at 0.3 mg/kg; assay type: ADME, organism-based, Canis lupus familiaris; design: dose 0.3 mg/kg; conditions: in vivo; method in brief: as §2
[10] = molecular target: T2, Muscarinic acetylcholine receptor M1 (Homo sapiens, UniProt P11229); assay: Binding affinity to human muscarinic M1 receptor
T2 sequence (P11229 whole entry): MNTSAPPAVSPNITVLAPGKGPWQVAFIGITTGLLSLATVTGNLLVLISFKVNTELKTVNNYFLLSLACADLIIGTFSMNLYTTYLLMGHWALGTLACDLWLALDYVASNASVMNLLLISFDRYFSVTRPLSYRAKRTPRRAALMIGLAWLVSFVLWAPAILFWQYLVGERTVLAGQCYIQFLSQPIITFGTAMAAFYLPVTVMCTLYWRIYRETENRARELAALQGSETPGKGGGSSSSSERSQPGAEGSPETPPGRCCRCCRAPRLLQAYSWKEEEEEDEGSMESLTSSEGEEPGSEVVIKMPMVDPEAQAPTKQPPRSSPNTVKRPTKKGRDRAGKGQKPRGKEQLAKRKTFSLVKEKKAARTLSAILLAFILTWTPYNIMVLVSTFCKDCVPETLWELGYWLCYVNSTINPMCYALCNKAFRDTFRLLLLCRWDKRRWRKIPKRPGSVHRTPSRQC

[11] = molecular target: T1, 5-hydroxytryptamine receptor 1A (Homo sapiens); assay: Binding affinity to human 5HT1A receptor at 100 nM; method in brief: as §1
[12] = molecular target: T3, Alpha-2A adrenergic receptor (Homo sapiens, UniProt P08913); assay: Binding affinity to human alpha-2A adrenergic receptor
T3 sequence (P08913 whole entry): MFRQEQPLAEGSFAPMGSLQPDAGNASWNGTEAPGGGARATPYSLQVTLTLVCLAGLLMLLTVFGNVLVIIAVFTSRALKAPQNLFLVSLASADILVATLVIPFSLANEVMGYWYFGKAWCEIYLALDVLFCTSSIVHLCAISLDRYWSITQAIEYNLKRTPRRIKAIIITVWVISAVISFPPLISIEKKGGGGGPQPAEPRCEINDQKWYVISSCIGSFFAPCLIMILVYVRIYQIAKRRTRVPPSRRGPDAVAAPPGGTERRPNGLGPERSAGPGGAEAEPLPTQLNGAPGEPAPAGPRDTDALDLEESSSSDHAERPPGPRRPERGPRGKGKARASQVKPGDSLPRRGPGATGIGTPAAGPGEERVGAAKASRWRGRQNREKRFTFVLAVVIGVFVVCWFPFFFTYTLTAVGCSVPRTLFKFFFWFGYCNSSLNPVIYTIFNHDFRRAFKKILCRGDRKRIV

Canis familiaris [13] = assay: Toxicity in sc dog assessed as nausea upto […]; assay type: organism-based, Canis lupus familiaris; conditions: in vivo
[14] = Half life in dog at 0.3 mg/kg; assay type: ADME, organism-based, Canis lupus familiaris; design: dose 0.3 mg/kg; conditions: in vivo; method in brief: as §2
[15] = molecular target: T4, 5-hydroxytryptamine receptor 1A (Homo sapiens, UniProt P08908); assay: Antagonist activity at human recombinant 5HT1A receptor; assay type: functional
T4 sequence (P08908 whole entry): T1 sequence (whole entry)

[16] = Solubility of the compound; assay type: physicochemical
[17] = molecular target: Voltage-gated inwardly rectifying potassium channel KCNH2 (Homo sapiens, UniProt Q12809); assay: Displacement of dofetilide from hERG
[18] = Apparent permeability across Caco-2 cells at 1 uM; assay type: ADME, cell-based; conditions: human
[19] = Stability in human hepatocytes; assay type: ADME, cell-based, Liver, Hepatocyte
Method in brief: (§3)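 Rat, dog and human hepatocyte incubations; read-out was the disappearance half-life of parent compound, in minutes.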

[20] = Intranasal bioavailability in rat at 2 mg/kg; assay type: ADME, organism-based; conditions: in vivo, inhaled or intranasal
Method in brief: (§4)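 Rat study: compound freshly prepared in saline. An intravenous reference dose of 1 mg/kg was given as a bolus. Intranasal doses of 0.5 and 2 mg/kg were given as 20 µl into one nostril by pipette.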

[21] = molecular target: T5, Alpha-1A adrenergic receptor (Rattus norvegicus, UniProt P43140); assay: Binding affinity to rat alpha-1A adrenergic receptor
T5 sequence (P43140 whole entry): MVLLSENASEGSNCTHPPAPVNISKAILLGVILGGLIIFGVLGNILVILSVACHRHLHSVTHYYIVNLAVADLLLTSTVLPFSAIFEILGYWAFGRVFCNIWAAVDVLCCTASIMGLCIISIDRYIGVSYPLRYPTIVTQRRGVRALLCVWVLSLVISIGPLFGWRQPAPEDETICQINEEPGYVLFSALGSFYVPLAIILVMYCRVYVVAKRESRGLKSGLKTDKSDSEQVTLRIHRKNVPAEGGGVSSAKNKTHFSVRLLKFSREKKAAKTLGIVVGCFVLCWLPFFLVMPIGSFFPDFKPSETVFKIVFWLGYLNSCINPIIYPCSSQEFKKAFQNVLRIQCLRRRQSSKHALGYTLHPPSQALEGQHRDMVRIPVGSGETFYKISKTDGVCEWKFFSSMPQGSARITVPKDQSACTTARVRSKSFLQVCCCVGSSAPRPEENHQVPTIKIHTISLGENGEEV

[22] = Protein binding in rat plasma; assay type: ADME, cell-free; conditions: read-out: PB (converted)
[23] = Stability in dog hepatocytes; assay type: ADME, cell-based, Liver, Hepatocyte; method in brief: as §3
D(2) dopamine receptor = D(2) dopamine receptor (Homo sapiens, UniProt P14416); assay: Agonist activity at human recombinant dopamine D2 receptor expressed in rat pituitary cells assessed as inhibition of forskolin-stimulated cAMP accumulation; assay type: functional, cell-based, Pituitary gland cell
[24] = Stability in rat hepatocytes; assay type: ADME, cell-based, Liver, Hepatocyte; method in brief: as §3
D(1A) dopamine receptor = D(1A) dopamine receptor (Homo sapiens, UniProt P21728); assay: Binding affinity to dopamine D1 receptor
Method in brief: (§5)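 Broad commercial ligand-binding panel profiling, including dopamine D1 and D5 receptors; reported as IC50.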

Canis familiaris [25] = assay: Effect on male erectile dysfunction in sc dosed dog; assay type: functional, Canis lupus familiaris
Method in brief: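 Animal models of male erectile dysfunction, with multiple subcutaneous dosing; ED50 expressed as free drug concentration.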

[26] = molecular target: 5-hydroxytryptamine receptor 2A (Rattus norvegicus, UniProt P14842); assay: Binding affinity to rat 5HT2A receptor
D(1B) dopamine receptor = D(1B) dopamine receptor (Homo sapiens, UniProt P21918); assay: Binding affinity to dopamine D5 receptor; method in brief: as §5
D(3) dopamine receptor = D(3) dopamine receptor (Homo sapiens, UniProt P35462); assay: Agonist activity at human recombinant dopamine D3 receptor expressed in CHO cells assessed as inhibition of forskolin-stimulated cAMP accumulation; assay type: functional, cell-based
[27] = Tmax in rat at 2 mg/kg administered by intranasal route; assay type: ADME, organism-based; design: dose 2 mg/kg; conditions: in vivo, inhaled or intranasal; method in brief: as §4
[28] = Half life in rat at 2 mg/kg administered by intranasal route; assay type: ADME, organism-based; design: dose 2 mg/kg; conditions: in vivo, inhaled or intranasal; method in brief: as §4
[29] = Dissociation constant, pKa of the compound; assay type: physicochemical

D(3) dopamine receptor, sequence (P35462 whole entry): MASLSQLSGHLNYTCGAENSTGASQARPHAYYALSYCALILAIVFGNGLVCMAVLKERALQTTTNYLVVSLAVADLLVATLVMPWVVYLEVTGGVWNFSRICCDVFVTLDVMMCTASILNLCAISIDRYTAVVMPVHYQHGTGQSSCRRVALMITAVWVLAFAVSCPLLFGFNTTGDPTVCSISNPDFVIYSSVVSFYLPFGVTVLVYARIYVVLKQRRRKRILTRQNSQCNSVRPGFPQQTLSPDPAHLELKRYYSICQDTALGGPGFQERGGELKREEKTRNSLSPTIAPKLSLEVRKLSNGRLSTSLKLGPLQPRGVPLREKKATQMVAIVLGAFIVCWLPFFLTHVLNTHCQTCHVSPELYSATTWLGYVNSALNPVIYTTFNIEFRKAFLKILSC
Voltage-gated inwardly rectifying potassium channel KCNH2, sequence (Q12809 whole entry): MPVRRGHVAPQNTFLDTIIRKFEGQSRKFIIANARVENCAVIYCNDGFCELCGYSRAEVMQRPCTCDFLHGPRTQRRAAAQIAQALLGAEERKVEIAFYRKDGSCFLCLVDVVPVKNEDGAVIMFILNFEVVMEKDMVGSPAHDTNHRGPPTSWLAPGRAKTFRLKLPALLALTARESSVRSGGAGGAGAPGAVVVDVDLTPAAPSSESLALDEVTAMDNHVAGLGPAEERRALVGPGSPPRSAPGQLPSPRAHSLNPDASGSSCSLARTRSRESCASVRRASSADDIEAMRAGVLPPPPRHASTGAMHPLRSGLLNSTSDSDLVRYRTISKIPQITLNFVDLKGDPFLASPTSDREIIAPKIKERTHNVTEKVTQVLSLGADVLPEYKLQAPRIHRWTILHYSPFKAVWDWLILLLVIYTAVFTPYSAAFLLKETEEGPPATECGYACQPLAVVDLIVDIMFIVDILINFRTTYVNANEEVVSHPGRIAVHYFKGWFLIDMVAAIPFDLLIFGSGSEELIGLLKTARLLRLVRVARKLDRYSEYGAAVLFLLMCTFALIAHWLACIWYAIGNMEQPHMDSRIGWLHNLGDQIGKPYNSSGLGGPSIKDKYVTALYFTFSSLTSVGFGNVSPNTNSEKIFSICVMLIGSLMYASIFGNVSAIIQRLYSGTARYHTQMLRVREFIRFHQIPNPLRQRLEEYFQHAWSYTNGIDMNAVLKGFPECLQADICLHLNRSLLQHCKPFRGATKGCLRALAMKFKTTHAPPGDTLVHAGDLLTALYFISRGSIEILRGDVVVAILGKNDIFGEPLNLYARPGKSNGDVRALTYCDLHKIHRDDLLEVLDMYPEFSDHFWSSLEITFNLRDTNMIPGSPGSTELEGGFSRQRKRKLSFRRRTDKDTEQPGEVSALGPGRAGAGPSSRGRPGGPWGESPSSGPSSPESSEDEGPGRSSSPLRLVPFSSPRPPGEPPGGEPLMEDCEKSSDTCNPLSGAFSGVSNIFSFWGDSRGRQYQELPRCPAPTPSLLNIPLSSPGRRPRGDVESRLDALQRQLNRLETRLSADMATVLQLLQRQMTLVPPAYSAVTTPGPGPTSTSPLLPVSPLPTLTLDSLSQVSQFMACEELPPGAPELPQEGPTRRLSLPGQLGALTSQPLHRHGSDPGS
Histamine H1 receptor, sequence (P35367 whole entry): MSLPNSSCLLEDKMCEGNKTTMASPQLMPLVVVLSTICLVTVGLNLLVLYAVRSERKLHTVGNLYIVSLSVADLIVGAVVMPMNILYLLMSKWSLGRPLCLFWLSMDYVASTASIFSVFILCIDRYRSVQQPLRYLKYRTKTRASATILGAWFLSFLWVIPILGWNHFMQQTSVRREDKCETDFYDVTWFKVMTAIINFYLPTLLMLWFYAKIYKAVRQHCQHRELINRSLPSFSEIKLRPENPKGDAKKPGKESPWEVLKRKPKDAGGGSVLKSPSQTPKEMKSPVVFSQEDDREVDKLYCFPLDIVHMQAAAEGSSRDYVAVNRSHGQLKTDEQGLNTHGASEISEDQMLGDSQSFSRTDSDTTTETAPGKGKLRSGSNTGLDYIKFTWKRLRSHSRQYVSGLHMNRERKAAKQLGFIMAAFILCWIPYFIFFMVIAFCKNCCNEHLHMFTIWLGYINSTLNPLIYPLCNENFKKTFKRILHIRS
5-hydroxytryptamine receptor 2A, sequence (P14842 whole entry): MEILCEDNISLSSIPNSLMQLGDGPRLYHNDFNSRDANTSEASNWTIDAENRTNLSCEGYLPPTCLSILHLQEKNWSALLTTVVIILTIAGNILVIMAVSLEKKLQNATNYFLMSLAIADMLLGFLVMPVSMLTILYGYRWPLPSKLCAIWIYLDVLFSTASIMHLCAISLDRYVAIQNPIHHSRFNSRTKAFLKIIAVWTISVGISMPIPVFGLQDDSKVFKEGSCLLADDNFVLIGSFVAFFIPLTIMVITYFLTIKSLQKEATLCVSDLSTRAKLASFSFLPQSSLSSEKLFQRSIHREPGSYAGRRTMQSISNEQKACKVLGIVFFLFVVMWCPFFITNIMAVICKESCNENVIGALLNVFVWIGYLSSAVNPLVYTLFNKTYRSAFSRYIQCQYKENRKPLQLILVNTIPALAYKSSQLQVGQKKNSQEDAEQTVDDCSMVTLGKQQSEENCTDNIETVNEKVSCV
D(2) dopamine receptor, sequence (P14416 whole entry): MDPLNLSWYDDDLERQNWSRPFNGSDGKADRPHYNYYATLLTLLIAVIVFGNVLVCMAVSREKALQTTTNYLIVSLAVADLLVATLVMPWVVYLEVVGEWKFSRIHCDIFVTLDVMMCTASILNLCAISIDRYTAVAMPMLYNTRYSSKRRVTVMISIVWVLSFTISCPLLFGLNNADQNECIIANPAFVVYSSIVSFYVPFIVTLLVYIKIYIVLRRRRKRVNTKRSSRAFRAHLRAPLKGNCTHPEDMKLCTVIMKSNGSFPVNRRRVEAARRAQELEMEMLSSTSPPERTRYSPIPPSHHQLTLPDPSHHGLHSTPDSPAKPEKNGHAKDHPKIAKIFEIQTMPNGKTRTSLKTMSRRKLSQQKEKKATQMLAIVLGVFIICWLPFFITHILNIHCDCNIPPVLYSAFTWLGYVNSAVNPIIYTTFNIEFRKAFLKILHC
D(1A) dopamine receptor, sequence (P21728 whole entry): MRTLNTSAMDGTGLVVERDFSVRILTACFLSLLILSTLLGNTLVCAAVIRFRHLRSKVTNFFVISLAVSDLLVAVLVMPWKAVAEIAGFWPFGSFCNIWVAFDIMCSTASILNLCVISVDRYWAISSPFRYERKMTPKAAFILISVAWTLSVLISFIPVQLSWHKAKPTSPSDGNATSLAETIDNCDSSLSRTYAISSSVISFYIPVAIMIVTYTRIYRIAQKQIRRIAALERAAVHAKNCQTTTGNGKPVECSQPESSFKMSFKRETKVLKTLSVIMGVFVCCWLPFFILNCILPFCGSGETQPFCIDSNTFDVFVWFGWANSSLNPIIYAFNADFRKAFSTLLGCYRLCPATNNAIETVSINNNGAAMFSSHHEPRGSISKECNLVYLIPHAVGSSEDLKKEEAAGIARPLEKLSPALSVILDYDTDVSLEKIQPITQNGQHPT
D(1B) dopamine receptor, sequence (P21918 whole entry): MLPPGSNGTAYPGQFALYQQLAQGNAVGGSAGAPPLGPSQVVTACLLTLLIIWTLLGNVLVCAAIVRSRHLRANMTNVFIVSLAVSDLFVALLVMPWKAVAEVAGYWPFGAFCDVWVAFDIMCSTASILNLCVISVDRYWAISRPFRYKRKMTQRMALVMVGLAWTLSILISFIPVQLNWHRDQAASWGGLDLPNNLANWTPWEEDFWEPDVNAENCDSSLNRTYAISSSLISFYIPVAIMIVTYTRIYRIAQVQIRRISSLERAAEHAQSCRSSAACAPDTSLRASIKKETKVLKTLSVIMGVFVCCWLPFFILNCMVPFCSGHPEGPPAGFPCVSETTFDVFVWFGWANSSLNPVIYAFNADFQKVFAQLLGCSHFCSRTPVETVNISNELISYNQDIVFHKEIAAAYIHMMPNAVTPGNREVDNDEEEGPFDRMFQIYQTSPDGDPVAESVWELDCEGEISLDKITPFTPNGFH

SMILES: CCCN1CCO[C@H](c2cccc(O)c2)C1
- logD [1]: 1
- Activity [2]: 95%
- Activity [3]: inactive
- Activity (Canis familiaris [4]): Non-toxic
- fraction unbound [5]: 0.35
- bioavailability [6]: 33%
- Activity (Canis familiaris [7]): Non-toxic
- Ki (Histamine H1 receptor): > 2000 nM
- fraction unbound [8]: 0.24
- Tmax [9]: 5 min
- Ki [10]: > 1000 nM
- Activity [11]: 16%
- Ki [12]: > 1000 nM
- Activity (Canis familiaris [13]): Non-toxic
- half-life [14]: 96 min
- IC50 [15]: > 20000 nM
- solubility [16]: > 1000 mg/mL
- Ki [17]: > 4000 nM
- Papp at 1 µM [18]: 38 ×10⁻⁶ cm/s
- half-life [19]: 61 min
- bioavailability [20]: 20%
- Ki [21]: > 1000 nM
- fraction unbound [22]: 0.59
- half-life [23]: 18 min
- EC50 (D(2) dopamine receptor): > 10000 nM
- half-life [24]: 28 min
- IC50 (D(1A) dopamine receptor): > 10000 nM
- ED50 (Canis familiaris [25]): 0.2 nM
- Ki [26]: 970 nM
- IC50 (D(1B) dopamine receptor): > 10000 nM
- EC50 (D(3) dopamine receptor): 8 nM
- Emax (D(3) dopamine receptor): > 90%
- Tmax [27]: 5 min
- half-life [28]: 18 min
- pKa [29]: 7.4
